Laboratory results as given in ChEMBL document CHEMBL1151838, “Isariotins E and F, spirocyclic and bicyclic hemiacetals from the entomopathogenic fungus Isaria tenuipes BCC 12625” (J Nat Prod, 2009).
≈ marks a conversion by molar mass, not a printed value.

What was measured:
NCI-H187 = assay: Cytotoxicity against human NCI-H187 cells by SRB assay; type: functional, cell-based
Procedure, shortened: (§1)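 Colorimetric cytotoxicity assay. IC50 given as mean ± SD (n = 3), curve fits with R2 > 0.9. Ellipticine served as positive control.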

[1] = Cytotoxicity against human BC cells by SRB assay; type: functional, cell-based; procedure, shortened: as §1
Vero = assay: Cytotoxicity against african green monkey Vero cells by SRB assay; type: cell-based, Chlorocebus sabaeus; procedure, shortened: as §1
KB = assay: Cytotoxicity against human KB cells by SRB assay; type: functional, cell-based; procedure, shortened: as §1
Candida albicans = assay: Antifungal activity against Candida albicans; type: functional, organism-based
Procedure, shortened: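 Colorimetric growth-inhibition assay against Candida albicans; IC50 values reported.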

Plasmodium falciparum = assay: Antiplasmodial activity after 24 hrs against Plasmodium falciparum K1 by [G-3H]hypoxanthine uptake; type: functional, organism-based; conditions: K1, 24 h
Procedure, shortened: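 P. falciparum K1 tested by a microculture radioisotope technique, with IC50 as the read-out.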

[2] = system: Mycobacterium tuberculosis; assay: Antitubercular activity against Mycobacterium tuberculosis H37Ra after 4 days by microplate alamar blue assay; type: functional; conditions: 96 h
Procedure, shortened: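 M. tuberculosis H37Ra tested by microplate Alamar Blue assay. MIC was taken as the lowest concentration giving ≥90% growth inhibition.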

[3] = Homo sapiens, NCI-H187, read-out: IC50
[4] = Homo sapiens, BC, read-out: IC50
[5] = Chlorocebus sabaeus, Vero, read-out: IC50
[6] = Homo sapiens, KB, read-out: IC50

Compound	IC50 (Candida albicans)	IC50 (Plasmodium falciparum)	IC50 (NCI-H187; [3])	IC50 [1, 4]	IC50 (Vero; [5])	IC50 (KB; [6])	MIC [2]	also measured
CCCCCCCCC/C=C/C(=O)N[C@H]1C[C@@]2(O)C(=O)[C@@H]([C@H]1O)[C@H](OC)[C@@H]1O[C@@H]12	–	–	–	–	–	–	–	IC50 (NCI-H187; nci-h187): Not Active; IC50 ([1]; bc): Not Active; IC50 (Vero; vero): Not Active; IC50 (KB; kb): Not Active
C[C@@H]1[C@H](O)[C@@H](C)/C=C/C=C/C=C/C=C/C=C/C=C/C=C/[C@H](O[C@@H]2O[C@H](C)[C@@H](O)[C@H](N)[C@@H]2O)C[C@@H]2O[C@](O)(C[C@@H](O)C[C@@H](O)[C@H](O)CC[C@@H](O)C[C@@H](O)CC(=O)O[C@H]1C)C[C@H](O)[C@H]2C(=O)O [AMPHOTERICIN B]	30 nM	–	–	–	–	–	–	–
C[C@H]1[C@@H](O)O[C@@H]2O[C@@]3(C)CC[C@H]4[C@H](C)CC[C@@H]1[C@@]24OO3 [ARTENIMOL]	–	4 nM	–	–	–	–	–	–
Cc1c2ccncc2c(C)c2c1[nH]c1ccccc12 [ELLIPTECINE]	–	–	4400 nM	1200 nM	1690 nM	1380 nM	–	–
CCCCCCCCC/C=C/C(=O)N[C@H]1C[C@@]2(O)C(=O)C=C[C@@H](Cl)[C@@H]2O[C@H]1O [ISARIOTIN F]	13900 nM	5100 nM	1600 nM	2400 nM	2900 nM	15800 nM	60.4 µM (≈ 25 µg/mL)	–
NNC(=O)c1ccncc1 [ISONIAZID]	–	–	–	–	–	–	0.37 µM (≈ 0.0507 µg/mL)	–
